≈ marks a conversion by molar mass, not a printed value. Calls of active or inactive are those of the source. No cut-off for these calls is given here.
Key:
Staphylococcus aureus [1] = assay: Antibacterial activity against methicillin-resistant Staphylococcus aureus BAA-44 assessed as bacterial growth inhibition incubated for 16 hrs by CLSI based broth microdilution method; format: functional
Procedure, shortened: (§1)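 Broth microdilution per CLSI in LB, eleven two-fold serial dilutions spanning 0.10 to 100 µM. Inoculum ~10⁵ cells/well from fresh log-phase culture (OD₆₀₀ 0.6–0.8). MIC taken as lowest concentration preventing growth after 16 h at 37 °C, read by OD₆₀₀ turbidity. DMSO vehicle control, top 0.5% v/v. At least three independent experiments.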

[2] = test system: Staphylococcus epidermidis; assay: Antibacterial activity against Staphylococcus epidermidis 12228 assessed as bacterial growth inhibition incubated for 16 hrs by CLSI based broth microdilution method; format: functional
Procedure, shortened: (§2)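 CLSI broth microdilution in LB: eleven 2-fold serial dilutions, 0.10–100 µM. DMSO vehicle/negative control diluted from 0.5% v/v. Wells seeded with ~10⁵ cells from log-phase culture (OD₆₀₀ 0.6–0.8), held 16 h at 37 °C. MIC taken as the lowest concentration preventing growth by OD₆₀₀ turbidity. Minimum three independent experiments.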

Staphylococcus aureus [3] = assay: Antibacterial activity against methicillin-resistant Staphylococcus aureus BAA-1707 assessed as bacterial growth inhibition incubated for 16 hrs by CLSI based broth microdilution method; format: functional; procedure, shortened: as §1
[4] = Metal chelating activity assessed as formation of phenazine-iron complex measured for 1 to 60 mins by UV-vis spectroscopy; conditions: time 1-60 min
Procedure, shortened: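 Compound from a 10 mM DMSO stock diluted in DMSO in a cuvette, alone or with ammonium iron(II) sulfate hexahydrate (10 mM aqueous stock). Spectra of the compound-only cuvette and the iron-containing cuvette are compared by UV-vis spectrometry to judge phenazine–iron(II) complex formation.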

Streptococcus pneumoniae = assay: Antibacterial activity against Streptococcus pneumoniae 6303 assessed as bacterial growth inhibition incubated for 16 hrs by CLSI based broth microdilution method; format: functional; procedure, shortened: as §2
Staphylococcus aureus [5] = assay: Antibacterial activity against methicillin-resistant Staphylococcus aureus 1707 assessed as zone of inhibition at 10 mM incubated for 16 hrs by agar diffusion assay; format: functional
Procedure, shortened: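 Modified Kirby-Bauer disk diffusion. 100 µL MRSA 1707 inoculum (OD₆₀₀ 0.7, ~10⁸ CFU) spread on LB agar and left 30 min. 10 µL of 10 mM DMSO compound solution then pipetted onto the plate. Incubation 16 h at 37 °C; zone of inhibition area (cm²) measured. Three independent experiments.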

Staphylococcus aureus [6] = assay: Antibacterial activity against methicillin-resistant Staphylococcus aureus 1707 assessed as bacterial growth inhibition incubated for 16 hrs by CLSI based broth microdilution method; format: functional; procedure, shortened: as §1
[7] = Hemolytic activity against red blood cells (unknown origin) at 200 uM; format: toxicity, cell-based, Erythrocyte; conditions: read-out: Activity
Enterococcus = assay: Antibacterial activity against vancomycin-resistant Enterococcus 700221 assessed as bacterial growth inhibition incubated for 16 hrs by CLSI based broth microdilution method; format: functional
Procedure, shortened: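 Growth scored by OD₆₀₀ turbidity after 16 h at 37 °C; MIC is the lowest concentration preventing growth. DMSO vehicle control up to 0.5% v/v. Three or more independent experiments.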

Enterococcus faecalis = assay: Antibacterial activity against Enterococcus faecalis OG1RF assessed as bacterial growth inhibition incubated for 16 hrs by CLSI based broth microdilution method; format: functional
Procedure, shortened: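 Broth microdilution per CLSI in brain-heart infusion: eleven 2-fold dilutions spanning 0.10–100 µM, with DMSO vehicle/negative control topping at 0.5% v/v. Inoculum ~10⁵ cells/well from log-phase culture (OD₆₀₀ 0.6–0.8). 37 °C, 16 h. MIC is the lowest concentration preventing growth, read as OD₆₀₀ turbidity. At least three independent experiments.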

[8] = Cytotoxicity against HEK293 cells incubated for 48 hrs by MTT assay; format: toxicity, cell-based; conditions: human
Procedure, shortened: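 HEK-293 cells (10⁴/well) in DMEM with 10% FBS, penicillin/streptomycin, settled overnight at 37 °C, 5% CO₂. Medium replaced with compound at 0.10–100 µM (2-fold steps); DMSO as negative control. After 48 h at 37 °C, MTT (5 mg/mL stock) added for 3 h. Formazan dissolved in DMSO, OD read at 570 nm. Eight replicates per treatment.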

[9] = test system: Staphylococcus epidermidis; assay: Antibacterial activity against methicillin-resistant Staphylococcus epidermidis 35984 assessed as bacterial growth inhibition incubated for 16 hrs by CLSI based broth microdilution method; format: functional; procedure, shortened: as §1
Staphylococcus aureus [10] = assay: Antibacterial activity against Staphylococcus aureus clinical isolate 138 assessed as bacterial growth inhibition incubated for 16 hrs by CLSI based broth microdilution method; format: functional
Staphylococcus aureus [11] = assay: Antibacterial activity against methicillin-resistant Staphylococcus aureus clinical isolate 1 assessed as bacterial growth inhibition incubated for 16 hrs by CLSI based broth microdilution method; format: functional
Staphylococcus aureus [12] = assay: Antibacterial activity against Staphylococcus aureus clinical isolate 156 assessed as bacterial growth inhibition incubated for 16 hrs by CLSI based broth microdilution method; format: functional
Staphylococcus aureus [13] = assay: Antibacterial activity against methicillin-resistant Staphylococcus aureus clinical isolate 2 assessed as bacterial growth inhibition incubated for 16 hrs by CLSI based broth microdilution method; format: functional
Staphylococcus aureus [14] = assay: Antibacterial activity against Staphylococcus aureus clinical isolate 129 assessed as bacterial growth inhibition incubated for 16 hrs by CLSI based broth microdilution method; format: functional
Staphylococcus aureus [15] = assay: Antibacterial activity against Staphylococcus aureus clinical isolate 147 assessed as bacterial growth inhibition incubated for 16 hrs by CLSI based broth microdilution method; format: functional
[16] = test system: Staphylococcus epidermidis; assay: Antibacterial activity against Staphylococcus epidermidis clinical isolate CL-1 assessed as bacterial growth inhibition incubated for 16 hrs by CLSI based broth microdilution method; format: functional
[17] = Lipophilicity, LogP of compound in octanol-water mixture incubated for 1 hr by UV-vis spectroscopy; format: physicochemical
Procedure, shortened: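 Shake-flask partition: compound in octanol (1% v/v DMSO) mixed with equal volume water, stirred vigorously, left 1 h at room temperature to separate. Octanol-phase concentration measured by UV-Vis at 370 or 380 nm against a serial-dilution standard curve. Water concentration obtained by mass balance; LogP = log10(Coct/Cw). Acetophenone as positive control. Three independent experiments.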

Compound	MIC (Staphylococcus aureus [1])	MIC [2]	MIC (Staphylococcus aureus [3])	Activity [4]	MIC (Streptococcus pneumoniae)	diameter of the inhibition zone (DIZ) (Staphylococcus aureus [5])	MIC (Staphylococcus aureus [6])	hemolysis at 200 µM [7]	MIC (Enterococcus)	MIC (Enterococcus faecalis)	CC50 at 48 h [8]	MIC [9]	MIC (Staphylococcus aureus [10])	MIC (Staphylococcus aureus [11])	MIC (Staphylococcus aureus [12])	MIC (Staphylococcus aureus [13])	MIC (Staphylococcus aureus [14])	MIC (Staphylococcus aureus [15])	MIC [16]	logP at 1 h [17]
Oc1c(Br)cc(Br)c2nc3cc(Cl)ccc3nc12	0.15 µM (≈ 0.0583 µg/mL)	0.3 µM (≈ 0.117 µg/mL)	0.075 µM (≈ 0.0291 µg/mL)	Active	0.3 µM (≈ 0.117 µg/mL)	1.7 cm2	0.1 µM (≈ 0.0388 µg/mL)	< 1%	–	–	–	–	–	–	–	–	–	–	–	–
O=S(=O)(Cc1ccccc1)Oc1c(Br)cc(Br)c2nc3cc(Cl)ccc3nc12	–	3.13 µM (≈ 1.7 µg/mL)	2.35 µM (≈ 1.28 µg/mL)	inactive	1.56 µM (≈ 0.847 µg/mL)	0 cm2	3.13 µM (≈ 1.7 µg/mL)	–	> 100 µM	> 100 µM	30.3 µM	–	–	–	–	–	–	–	–	–
Oc1c(Br)cc(Br)c2nc3c(C(F)(F)F)cc(C(F)(F)F)cc3nc12	0.15 µM (≈ 0.0735 µg/mL)	0.1 µM (≈ 0.049 µg/mL)	0.15 µM (≈ 0.0735 µg/mL)	Active	0.1 µM (≈ 0.049 µg/mL)	4.58 cm2	0.1 µM (≈ 0.049 µg/mL)	16.7%	0.2 µM (≈ 0.098 µg/mL)	0.1 µM (≈ 0.049 µg/mL)	–	0.05 µM (≈ 0.0245 µg/mL)	–	–	–	–	–	–	–	–
O=[N+]([O-])c1ccc(CS(=O)(=O)Oc2c(Br)cc(Br)c3nc4cc(Cl)ccc4nc23)cc1	0.15 µM (≈ 0.0881 µg/mL)	0.15 µM (≈ 0.0881 µg/mL)	0.1 µM (≈ 0.0588 µg/mL)	inactive	0.15 µM (≈ 0.0881 µg/mL)	0.66 cm2	0.1 µM (≈ 0.0588 µg/mL)	< 1%	0.59 µM (≈ 0.347 µg/mL)	4.69 µM (≈ 2.76 µg/mL)	6.4 µM	0.39 µM (≈ 0.229 µg/mL)	–	–	–	–	–	–	–	–
CN(C)[C@@H]1C(O)=C(C(N)=O)C(=O)[C@@]2(O)C(O)=C3C(=O)c4c(O)cccc4[C@@](C)(O)[C@H]3C[C@@H]12 [TETRACYCLINE]	–	–	–	–	–	–	–	–	–	–	–	–	0.15 µM (≈ 0.0667 µg/mL)	0.1 µM (≈ 0.0444 µg/mL)	0.15 µM (≈ 0.0667 µg/mL)	0.1 µM (≈ 0.0444 µg/mL)	0.1 µM (≈ 0.0444 µg/mL)	0.1 µM (≈ 0.0444 µg/mL)	25 µM (≈ 11.1 µg/mL)	–
Oc1c(Br)cc(Br)c2nc3ccccc3nc12	–	2.35 µM (≈ 0.832 µg/mL)	–	Active	1.17 µM (≈ 0.414 µg/mL)	5.08 cm2	–	< 1%	–	18.8 µM (≈ 6.66 µg/mL)	–	–	–	0.78 µM (≈ 0.276 µg/mL)	–	1.56 µM (≈ 0.552 µg/mL)	–	–	–	0.25
O=S(=O)(Cc1ccccc1)Oc1c(Br)cc(Br)c2nc3c(C(F)(F)F)cc(C(F)(F)F)cc3nc12	18.8 µM (≈ 12.1 µg/mL)	0.15 µM (≈ 0.0966 µg/mL)	> 100 µM	inactive	0.2 µM (≈ 0.129 µg/mL)	1.07 cm2	> 100 µM	–	0.78 µM (≈ 0.502 µg/mL)	0.39 µM (≈ 0.251 µg/mL)	3.6 µM	1.56 µM (≈ 1 µg/mL)	–	–	–	–	–	–	–	–
COc1cccc(OC)c1C(=O)N[C@@H]1C(=O)N2[C@@H]1SC(C)(C)[C@@H]2C(=O)O [METHICILLIN]	–	–	–	–	–	–	–	–	–	–	–	–	37.5 µM (≈ 14.3 µg/mL)	37.5 µM (≈ 14.3 µg/mL)	25 µM (≈ 9.51 µg/mL)	> 100 µM	37.5 µM (≈ 14.3 µg/mL)	6.25 µM (≈ 2.38 µg/mL)	12.5 µM (≈ 4.76 µg/mL)	–
